From PubChem
SENP8 block-1 – human SENP8 protease inhibitors, primary screen, biochemical, fluorescence, Nedd8 protein substrate, uHTS; Sentrin-specific protease 8 (Homo sapiens), Q96LD8; hit rate 0.64% among 360,000; recombinant SENP8; inhibition, % at 20 µM; in the data active = inhibition mostly above about 40%, no sharp cut-off; inactive = mostly below about 27%
Target sequence (Q96LD8 whole entry, looked up): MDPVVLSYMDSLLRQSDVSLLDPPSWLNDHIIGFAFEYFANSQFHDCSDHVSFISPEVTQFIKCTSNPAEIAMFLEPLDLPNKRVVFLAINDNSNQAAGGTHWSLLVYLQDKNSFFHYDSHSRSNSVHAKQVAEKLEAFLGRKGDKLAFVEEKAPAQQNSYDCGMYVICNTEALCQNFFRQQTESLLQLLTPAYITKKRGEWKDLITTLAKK
Apaf1 inhib – inhibitors of human Apaf-1 apoptosome, primary screen, biochemical, DEVD-Rh110 fluorescence, uHTS | inhibition, % at 20 µM | reconstituted apoptosome caspase-3 activity | Apoptotic protease-activating factor 1 (Homo sapiens), O14727 | hit rate 0.71% among 330,000; active = inhibition of at least 40% at 20 µM
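System: reconstituted apoptosome with Apaf-1, cytochrome c, caspase-9, procaspase-3, dATP; Signal: Rh110 fluorescence intensity; Schedule: 30 min compound preincubation, 50 min activation, room temperature; Reagent: cytochrome c trigger plus (Z-DEVD)2-Rh110 caspase-3 substrate.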
UBC13 polyUb – UBC13 polyubiquitin chain formation inhibitors, primary screen, biochemical, TR-FRET, uHTS. Ubiquitin-conjugating enzyme E2 N (Homo sapiens), P61088. inhibition, % at 20 µM. hit rate 0.47% among 330,000. AID 485273, 2010; in the data active = inhibition above about 45%, passing the limit was not always enough
Target sequence (P61088 whole entry, looked up): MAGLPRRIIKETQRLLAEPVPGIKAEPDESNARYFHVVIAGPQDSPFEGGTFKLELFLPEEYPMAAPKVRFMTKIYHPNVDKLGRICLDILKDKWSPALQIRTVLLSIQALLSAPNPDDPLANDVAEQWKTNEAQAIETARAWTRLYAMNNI
SENP7 block – SENP7 protease inhibitors, primary screen, biochemical, luminescence, uHTS; recombinant SENP7, Z-RLRGG-aminoluciferin luminescence, 40 min; inhibition, % at 5 µM; hit rate 1.5% among 330,000; AID 434973, 2010;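 active = inhibition above about 50% at the single test dose, limit read from the data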
SENP8 block-2 – SENP8 protease inhibitors, primary screen, biochemical, luminescence; Sentrin-specific protease 8 (Homo sapiens), Q96LD8; purified SENP8, Z-RLRGG-aminoluciferin cleavage; inhibition, % at 10 µM; hit rate 1.2% among 330,000; AID 2540, 2010; in the data active = inhibition above about 50%
SENP6 inh – SENP6 protease inhibitors, primary screen, biochemical, luminescence, uHTS; Sentrin-specific protease 6 (Homo sapiens), Q9GZR1; Recombinant SENP6 catalytic domain, aminoluciferin luminescence; inhibition, % at 10 µM; hit rate 1.8% among 330,000;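 active = inhibition above about 50% at the single tested dose, limit read from the data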
SENP8 conf – SENP8 protease inhibitors, retest, confirmation, biochemical, luminescence, single concentration | inhibition, % at 12.5 µM | shares compounds with SENP7 block | Recombinant SENP8, Z-RLRGG-aminoluciferin luminescence, 60 min | hit rate 40% among 6,200;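 active = mean inhibition across replicates above about 50%, limit read from the data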
SENP6 conf – SENP6 protease inhibitors, confirmation, biochemical, luminescence, single concentration | hit rate 58% among 6,200 | AID 488915, 2010 | shares compounds with SENP7 block | recombinant SENP6, Z-RLRGG-aminoluciferin luminescence | inhibition, % at 12.5 µM
SENP7 confirm – SENP7 protease inhibitors, retest, confirmation, biochemical, luminescence, single concentration. hit rate 69% among 6,200. inhibition, % at 12.5 µM. recombinant SENP7, Z-RLRGG-aminoluciferin luminescence, 40 min. shares compounds with SENP7 block
Casp3 select – caspase-3 protease inhibitors, confirmation, selectivity assay for SENP inhibitor project, biochemical, single concentration; shares compounds with SENP7 block; purified caspase-3, Z-DEVD-aminoluciferin luminescence, 60 min; inhibition, % at 12.5 µM; hit rate 60% among 6,200;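 active = mean inhibition above about 50%, limit read from the data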
Target sequence (P42574 28-227 limits assumed): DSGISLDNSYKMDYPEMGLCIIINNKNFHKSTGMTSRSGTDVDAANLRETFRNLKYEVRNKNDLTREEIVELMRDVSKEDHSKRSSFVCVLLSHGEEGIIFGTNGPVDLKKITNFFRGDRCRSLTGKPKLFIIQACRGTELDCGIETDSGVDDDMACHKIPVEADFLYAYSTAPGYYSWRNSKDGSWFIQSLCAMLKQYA
Luc interf – counter-screen for SENP inhibitors: luminescence interference; shares compounds with SENP7 block; Pre-incubated SENP8/Z-RLRGG-aminoluciferin, luciferase luminescence interference; inhibition, % at 12.5 µM; hit rate 39% among 6,200;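 active = mean inhibition above about 50% when retested at one dose, limit read from the data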
Numbers stand for hits; . = inactive; / = no result given. Most compounds without a hit are left out; they make up all but 3% or so of the library.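 The calls were made as follows, unless noted: active = mean inhibition above about 50% in the one-dose retest (limit read from the data); inactive = the rest.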

SMILES	SENP8 block-1	Apaf1 inhib	UBC13 polyUb	SENP7 block	SENP8 block-2	SENP6 inh	SENP8 conf	SENP6 conf	SENP7 confirm	Casp3 select	Luc interf
COc1cc(OC)cc(C(=O)Nc2ccc(-n3cnnn3)c(C)c2)c1	.	.	.	.	92.2	93.8	68.9	91.7	100.8	94.9	91.7
C[C@H]1Cn2cnc(C(=O)Nc3cccc(Cl)c3)c2C(=O)N1	.	/	/	/	/	/	/	/	/	/	/
CSc1cccc(NC(=O)c2cnn3ccccc23)c1	.	.	.	71	.	76	72	70	91	65	72
Cc1[nH]c2ccccc2c1/C=N\NC(=O)CNc1ccc2c(c1)OCO2	.	.	.	.	.	.	/	/	/	/	/
Cc1ccc(NC(=O)N/C=C/c2ccccc2)cc1	.	.	.	.	.	.	/	/	/	/	/
Cc1ccc(NC2=Nc3ccccc3CC2)cc1	.	.	.	.	.	52	64	61	88	84	.
CC1(C(=O)Nc2cccc3c2CCCC3)CCN1C(=O)c1cccc(F)c1 (centres undefined)	.	/	/	/	/	/	/	/	/	/	/
COc1ccc(/C=N/Nc2nonc2N)c(OC)c1	.	.	.	.	.	.	/	/	/	/	/
Cc1ccccc1Cn1c(C)c(C(=O)NCCC#N)sc1=O	.	/	/	/	/	/	/	/	/	/	/
O=C(/C=C/Nc1ccccc1Oc1ccccc1)c1ccco1	.	.	.	.	.	.	/	/	/	/	/
Cc1ccccc1NC(=O)c1onc2c1CCCC2	.	.	.	54.6	65.7	82.9	.	62.8	90.2	84.7	72.4
CCCS(=O)(=O)NC(=O)C1(C)CCCN(C(=O)c2ccccc2C(F)(F)F)C1 (centres undefined)	.	/	/	/	/	/	/	/	/	/	/
CSc1ccc(-c2cc(=O)c3ccccc3o2)cc1	.	.	.	.	57.0	59.1	66.2	62.7	83.8	51.4	.
CN(C)/C=N/c1sc2c(c1C#N)CCCC2	.	.	.	.	.	.	/	/	/	/	/
Fc1ccc(-c2noc(-c3ccc4c(c3)CCO4)n2)cc1	.	.	.	96.2	67.5	78.5	.	53.1	.	71.2	.
Nc1nc(Nc2ccc(Cl)cc2)nc(NCCO)c1[N+](=O)[O-]	.	.	.	.	.	.	/	/	/	/	/
Cc1sc2ncnc(N/N=C/c3ccc(O)cc3)c2c1C	.	.	.	.	.	.	/	/	/	/	/
Cc1ccc(-c2nc(-c3ccncc3)no2)cc1	.	/	/	/	/	/	/	/	/	/	/
Cc1c(C(=O)NCc2ccc(C(C)C)cc2)sc(=O)n1Cc1ccc(S(=O)(=O)N(C)C)cc1	.	/	/	/	/	/	/	/	/	/	/
CC1C(=O)N(Cc2cn(Cc3ccco3)nn2)CCS(=O)(=O)N1Cc1ccc(-c2ccccc2C(F)(F)F)cc1 (centres undefined)	.	/	/	/	/	/	/	/	/	/	/
CC(=O)Nc1cccc(-c2cn3ccc(C)cc3n2)c1	.	.	.	.	.	.	/	/	/	/	/
Cc1cc(C)c2cccc(N)c2n1	.	.	.	.	.	71.4	.	.	.	.	.
Cc1ccc(S(=O)(=O)N2C(c3ccccc3)CC(=O)C3CN(S(=O)(=O)c4ccc(Cl)cc4)C(c4ccccc4)CC32)cc1 (centres undefined)	.	/	/	/	/	/	/	/	/	/	/
CC(C)c1cc(C(=O)Nc2cccnc2)no1	.	.	.	63	.	62	61	56	86	88	65
Oc1ccccc1-c1csc(-c2ccccc2)n1	.	.	.	83.4	70.7	76.4	.	74.2	92.1	.	.
SMILES	SENP8 block-1	Apaf1 inhib	UBC13 polyUb	SENP7 block	SENP8 block-2	SENP6 inh	SENP8 conf	SENP6 conf	SENP7 confirm	Casp3 select	Luc interf
Cn1cc(Cl)c(C(=O)Nc2nc3ccccc3s2)n1	.	.	.	.	95.5	96.2	.	98.1	102.9	96.2	.
C=CCNC1=C(Cl)C(=O)c2ccccc2C1=O	72.0	.	.	.	.	59.0	.	50.0	.	.	.
O=C(COc1ccc(Cl)cc1Cl)Nc1cccc(-c2ccc(N3CCOCC3)nn2)c1	.	.	.	76	.	.	.	.	.	.	.
Nc1cccc(-c2cnc3ccccc3n2)c1	.	.	.	58	51	68	.	.	78	75	.
CC(C)(O)C(=O)N=Nc1c(O)[nH]c2ccccc12	.	.	.	.	.	.	/	/	/	/	/
Clc1cc2nc(-c3cccnc3Cl)[nH]c2cc1Cl	.	.	.	72.7	.	76.7	.	.	90.3	58.7	.
Cc1cccc(C(=O)Nc2sc(-c3ccccc3)cc2C(=O)O)c1	.	.	.	.	65.2	85.4	78.2	74.8	72.0	.	83.7
CC(C)Cc1cc(C(=O)Nc2ccc(F)cc2F)no1	.	.	.	56.3	.	64.3	.	.	82.3	60.2	.
COc1cc(/C=C2\C(=O)N(c3ccccc3)N=C2C)ccc1Oc1ccc([N+](=O)[O-])cc1[N+](=O)[O-]	58	/	/	/	/	/	/	/	/	/	/
CCCC(=O)Nc1cnc(NC(=O)c2cccc(F)c2)cc1C	.	.	.	79.0	53.0	82.4	77.6	74.9	94.3	92.4	75.3
CCOc1cc(Cl)c(CNCCCN2CCOCC2)cc1OC	.	.	.	.	.	.	/	/	/	/	/
Cc1cccc(C)c1NC(=O)C1c2ccccc2OCC(=O)N1Cc1ccco1 (centres undefined)	.	/	/	/	/	/	/	/	/	/	/
CCc1nc2ccc(C(=O)NCc3ccccc3OC)cn2c1N(C)Cc1ccc(N(C)C)cc1	.	/	/	/	/	/	/	/	/	/	/
CC(=O)c1cccc(NC(=O)C2Cc3c(-c4ccco4)ccnc3O2)c1 (centres undefined)	.	/	/	/	/	/	/	/	/	/	/
CCc1nc2ccc(C(=O)NCCc3ccc(OC)c(OC)c3)cc2nc1CC	.	.	.	.	.	.	/	/	/	/	/
